Columns and labels:
Escherichia coli [1] = experiment: In vitro antibacterial activity against gram negative Escherichia coli Vogel.; type: functional
Enterococcus faecalis = experiment: In vitro antibacterial activity against gram positive Enterococcus faecalis MGH-2.; type: functional
[2] = target: DNA gyrase (Escherichia coli) (UniProt P0AES6+P0AES4); experiment: In vitro concentration inhibiting DNA gyrase induced cleavage in Escherichia coli H560.; type: functional
In short: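 DNA gyrase test run as described in earlier work. The value is the drug concentration (µg/mL) needed to cause DNA cleavage.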

Enterobacter cloacae = experiment: In vitro antibacterial activity against gram negative Enterobacter cloacae MA 2646.; type: functional
Klebsiella pneumoniae = experiment: In vitro antibacterial activity against gram negative Klebsiella pneumoniae MGH-2.; type: functional
Escherichia coli [3] = experiment: In vivo potency against acute systemic infection in mouse caused by Escherichia coli Vogel on oral administration by gavage.; type: functional; details: read-out: PD50
In short: (§1)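 Acute systemic mouse infection. A single oral dose was given by gavage at the time of challenge. Potency is reported as the median protective dose (PD50, mg/kg), determined by earlier published methods.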

Streptococcus pneumoniae [4] = experiment: In vivo potency against acute systemic infection in mouse caused by Streptococcus pneumoniae SV-1 on oral administration by gavage.; type: functional; details: read-out: PD50; in short: as §1
Streptococcus pneumoniae [5] = experiment: In vivo potency against acute systemic infection in mouse caused by Streptococcus pneumoniae SV-1 on subcutaneous injection.; type: functional; details: sc, read-out: PD50
In short: (§2)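 Acute systemic mouse infection. A single subcutaneous dose was injected at the time of challenge. Potency is reported as the median protective dose (PD50, mg/kg), determined by earlier published methods.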

Escherichia coli [6] = experiment: In vivo potency against acute systemic infection in mouse caused by Escherichia coli vogel on subcutaneous injection.; type: functional; details: sc, read-out: PD50; in short: as §2
Pseudomonas aeruginosa = experiment: In vitro antibacterial activity against gram negative Pseudomonas aeruginosa UI-18.; type: functional
Providencia rettgeri = experiment: In vitro antibacterial activity against gram negative Providencia rettgeri M-1771.; type: functional
Staphylococcus aureus [7] = experiment: In vitro antibacterial activity against gram positive Staphylococcus aureus H-228.; type: functional
Streptococcus pyogenes = experiment: In vitro antibacterial activity against gram positive Streptococcus pyogenes C-203.; type: functional
Staphylococcus aureus [8] = experiment: In vitro antibacterial activity against gram positive Staphylococcus aureus UC76.; type: functional
Streptococcus pneumoniae [9] = experiment: In vitro antibacterial activity against gram positive Streptococcus pneumoniae SV-1.; type: functional
[10] = Aqueous solubility; type: physicochemical; details: water (aqueous); read-out: S
In short: (§3)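 Solubility was measured either from HPLC peak areas at equilibrium or by a conventional weight-per-volume method. All solutions were held for 24 h before measurement.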

[11] = Solubility (in 0.1 N HCl); type: physicochemical; details: read-out: S; in short: as §3
[12] = Solubility (at pH 4); type: physicochemical; details: buffer, read-out: S; in short: as §3
[13] = Solubility (at pH 7.4); type: physicochemical; details: buffer, read-out: S; in short: as §3
Mus musculus [14] = experiment: In vivo potency against acute systemic infection in mouse caused by Streptococcus pyogenes C-203 on oral administration by gavage; type: functional; details: read-out: PD50; in short: as §1
Mus musculus [15] = experiment: In vivo potency against acute systemic infection in mouse caused by Streptococcus pyogenes C-203 on subcutaneous injection; type: functional; details: sc, read-out: PD50; in short: as §2

Structure (SMILES)	MIC (Escherichia coli [1])	MIC (Enterococcus faecalis)	Cleavage [2]	MIC (Enterobacter cloacae)	MIC (Klebsiella pneumoniae)	ED50 (Escherichia coli [3])	ED50 (Streptococcus pneumoniae [4])	ED50 (Streptococcus pneumoniae [5])	ED50 (Escherichia coli [6])	MIC (Pseudomonas aeruginosa)	MIC (Providencia rettgeri)	MIC (Staphylococcus aureus [7])	MIC (Streptococcus pyogenes)	MIC (Staphylococcus aureus [8])	MIC (Streptococcus pneumoniae [9])	solubility [10]	solubility [11]	solubility [12]	solubility [13]	further results
Cl.N[C@@H]1CCN(c2c(F)cc3c(=O)c(C(=O)O)cn(C4CC4)c3c2F)C1.O	0.013 µg/mL	0.05 µg/mL	0.5 µg/mL	0.006 µg/mL	0.013 µg/mL	0.9 mg/kg	14 mg/kg	9 mg/kg	0.2 mg/kg	0.1 µg/mL	0.025 µg/mL	0.05 µg/mL	0.05 µg/mL	0.006 µg/mL	0.025 µg/mL	11 mg/mL	–	–	–	–
Cl.NCC(=O)NC1CCN(c2cc3c(cc2F)c(=O)c(C(=O)O)cn3C2CC2)C1.O (stereo unspecified)	0.4 µg/mL	1.6 µg/mL	2.5 µg/mL	0.4 µg/mL	0.8 µg/mL	6.3 mg/kg	> 100 mg/kg	18 mg/kg	1.1 mg/kg	1.6 µg/mL	1.6 µg/mL	3.1 µg/mL	0.1 µg/mL	0.4 µg/mL	0.4 µg/mL	> 100 mg/mL	> 100000 µg/mL	> 100 mg/mL	220 µg/mL	–
Cl.NCC(=O)NC1CCN(c2c(F)cc3c(=O)c(C(=O)O)cn(C4CC4)c3c2F)C1.O (stereo unspecified)	0.2 µg/mL	0.4 µg/mL	5 µg/mL	0.2 µg/mL	0.4 µg/mL	1 mg/kg	29 mg/kg	16 mg/kg	0.4 mg/kg	1.6 µg/mL	0.4 µg/mL	0.4 µg/mL	0.2 µg/mL	0.1 µg/mL	0.4 µg/mL	33 mg/mL	4600 µg/mL	20 mg/mL	–	–
C[C@@H](N)C(=O)NC1CCN(c2c(F)cc3c(=O)c(C(=O)O)cn(C4CC4)c3c2F)C1.Cl.O (stereo partly specified)	0.2 µg/mL	0.025 µg/mL	2.5 µg/mL	0.4 µg/mL	0.4 µg/mL	31 mg/kg	> 100 mg/kg	1 mg/kg	2 mg/kg	1.6 µg/mL	0.8 µg/mL	0.05 µg/mL	0.006 µg/mL	0.006 µg/mL	0.013 µg/mL	42 mg/mL	3600 µg/mL	19.4 mg/mL	–	–
Cl.NCC(=O)NC1CCN(c2c(F)c(N)c3c(=O)c(C(=O)O)cn(C4CC4)c3c2F)C1.O (stereo unspecified)	0.2 µg/mL	0.4 µg/mL	5 µg/mL	0.2 µg/mL	0.4 µg/mL	1 mg/kg	29 mg/kg	16 mg/kg	0.4 mg/kg	1.6 µg/mL	0.4 µg/mL	0.4 µg/mL	0.2 µg/mL	0.1 µg/mL	0.4 µg/mL	17 mg/mL	3500 µg/mL	69 mg/mL	70 µg/mL	ED50 (Mus musculus [14]): 36 mg/kg; ED50 (Mus musculus [15]): 8.1 mg/kg
C[C@H](N)C(=O)N[C@@H]1CCN(c2nc3c(cc2F)c(=O)c(C(=O)O)cn3C2CC2)C1.Cl.O	1.6 µg/mL	3.1 µg/mL	1 µg/mL	0.8 µg/mL	3.1 µg/mL	2 mg/kg	40 mg/kg	28 mg/kg	0.5 mg/kg	6.3 µg/mL	3.1 µg/mL	3.1 µg/mL	0.8 µg/mL	0.8 µg/mL	1.6 µg/mL	> 200 mg/mL	> 200000 µg/mL	> 200 mg/mL	70 µg/mL	ED50 (Mus musculus [14]): 49 mg/kg; ED50 (Mus musculus [15]): 32 mg/kg
C[C@H](N)C(=O)N[C@@H]1CCN(c2c(F)cc3c(=O)c(C(=O)O)cn(C4CC4)c3c2F)C1.Cl.O	0.4 µg/mL	0.8 µg/mL	2.5 µg/mL	0.2 µg/mL	0.8 µg/mL	1 mg/kg	25 mg/kg	19 mg/kg	0.6 mg/kg	3.1 µg/mL	0.8 µg/mL	0.8 µg/mL	0.4 µg/mL	0.2 µg/mL	0.4 µg/mL	29 mg/mL	6000 µg/mL	30 mg/mL	70 µg/mL	–
C[C@@H](N)C(=O)NC1CCN(c2cc3c(cc2F)c(=O)c(C(=O)O)cn3C2CC2)C1.Cl.O (stereo partly specified)	0.8 µg/mL	0.2 µg/mL	1 µg/mL	0.8 µg/mL	0.8 µg/mL	> 100 mg/kg	> 100 mg/kg	3.1 mg/kg	4.1 mg/kg	1.6 µg/mL	1.6 µg/mL	0.4 µg/mL	0.013 µg/mL	0.05 µg/mL	0.025 µg/mL	> 100 mg/mL	> 100000 µg/mL	> 100 mg/mL	240 µg/mL	–

Reference: ChEMBL document CHEMBL1126036, “Quinolone antibacterial agents. Synthesis and structure-activity relationships of a series of amino acid prodrugs of racemic and chiral 7-(3-amino-1-pyrrolidinyl)quinolones. Highly soluble quinolone prodrugs with in vivo pseudomonas activity” (J Med Chem, 1992)
